Assay results from ChEMBL document CHEMBL2010740, “Synthesis and evaluation of 2-amido-3-carboxamide thiophene CB₂ receptor agonists for pain management” (Bioorg Med Chem Lett, 2012).

What was measured:
[1] = molecular target: T1, Cannabinoid receptor 2 (Homo sapiens, UniProt P34972); assay: Displacement of [3H]CP-55940 from human recombinant CB2 receptor expressed in HEK293 cells after 90 mins; format: cell-based
Procedure, shortened: (§1)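 Competitive binding: [³H]CP-55,940 displaced from membranes of HEK 293 cells stably transfected with human or rat CB₂, or CHO cells stably transfected with human or rat CB₁. Reported as pKi. Determinations >2 (duplicate of duplicate).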

[2] = molecular target: T1, Cannabinoid receptor 2; assay: Agonist activity at human recombinant CB2 receptor expressed in HEK293 cells co-expressing chimeric Gaq/o protein by FLIPR assay; format: functional, cell-based
Procedure, shortened: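 FLIPR functional assay in HEK 293 cells stably co-expressing chimeric Gαq/o protein and the CB receptor. Net peak evoked response was compared with the peak response to CP-55,940.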

[3] = molecular target: Cannabinoid receptor 1 (Rattus norvegicus, UniProt P20272); assay: Displacement of [3H]CP-55940 from rat recombinant CB1 receptor expressed in CHO cells after 90 mins; format: cell-based; procedure, shortened: as §1
[4] = molecular target: T2, Cannabinoid receptor 2 (Rattus norvegicus, UniProt Q9QZN9); assay: Displacement of [3H]CP-55940 from rat recombinant CB2 receptor expressed in HEK293 cells after 90 mins; format: cell-based; procedure, shortened: as §1
T2 sequence (Q9QZN9 whole entry): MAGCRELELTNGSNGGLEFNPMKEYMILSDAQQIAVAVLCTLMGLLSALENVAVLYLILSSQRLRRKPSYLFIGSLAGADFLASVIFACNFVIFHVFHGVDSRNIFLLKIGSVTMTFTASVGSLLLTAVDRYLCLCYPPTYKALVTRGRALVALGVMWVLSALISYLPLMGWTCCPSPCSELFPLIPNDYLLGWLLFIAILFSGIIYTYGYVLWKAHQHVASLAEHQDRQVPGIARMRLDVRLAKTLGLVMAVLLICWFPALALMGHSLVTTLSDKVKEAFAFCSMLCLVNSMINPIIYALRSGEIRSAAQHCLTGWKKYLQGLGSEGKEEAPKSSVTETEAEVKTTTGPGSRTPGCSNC

[5] = molecular target: T2, Cannabinoid receptor 2; assay: Agonist activity at rat recombinant CB2 receptor expressed in HEK293 cells assessed as inhibition of forskolin-induced cAMP production after 20 mins by ELISA; format: functional, cell-based
Procedure, shortened: (§2)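 cAMP assay in HEK 293 cells stably expressing the relevant CB receptor, with a fixed concentration of forskolin. cAMP was quantified by ELISA. Activation is given as percent of the CP-55,940 control response.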

[6] = molecular target: Cannabinoid receptor 1 (Homo sapiens, UniProt P21554); assay: Displacement of [3H]CP-55940 from human recombinant CB1 receptor expressed in CHO cells after 90 mins; format: cell-based; procedure, shortened: as §1
[7] = molecular target: T1, Cannabinoid receptor 2; assay: Agonist activity at human recombinant CB2 receptor expressed in HEK293 cells assessed as inhibition of forskolin-induced cAMP production after 20 mins by ELISA; format: functional, cell-based; procedure, shortened: as §2

T1 sequence (P34972 whole entry): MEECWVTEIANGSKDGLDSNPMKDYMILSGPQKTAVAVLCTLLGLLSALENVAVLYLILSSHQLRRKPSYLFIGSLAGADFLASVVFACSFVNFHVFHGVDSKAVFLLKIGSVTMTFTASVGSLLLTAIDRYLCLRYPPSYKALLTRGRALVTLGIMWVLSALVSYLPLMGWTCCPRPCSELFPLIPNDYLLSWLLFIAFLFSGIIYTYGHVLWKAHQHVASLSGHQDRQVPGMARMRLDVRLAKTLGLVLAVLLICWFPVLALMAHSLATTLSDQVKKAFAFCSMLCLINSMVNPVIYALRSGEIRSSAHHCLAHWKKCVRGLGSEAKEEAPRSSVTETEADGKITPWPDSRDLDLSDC
Chain of Cannabinoid receptor 1 (Homo sapiens, UniProt P21554) (P21554 whole entry): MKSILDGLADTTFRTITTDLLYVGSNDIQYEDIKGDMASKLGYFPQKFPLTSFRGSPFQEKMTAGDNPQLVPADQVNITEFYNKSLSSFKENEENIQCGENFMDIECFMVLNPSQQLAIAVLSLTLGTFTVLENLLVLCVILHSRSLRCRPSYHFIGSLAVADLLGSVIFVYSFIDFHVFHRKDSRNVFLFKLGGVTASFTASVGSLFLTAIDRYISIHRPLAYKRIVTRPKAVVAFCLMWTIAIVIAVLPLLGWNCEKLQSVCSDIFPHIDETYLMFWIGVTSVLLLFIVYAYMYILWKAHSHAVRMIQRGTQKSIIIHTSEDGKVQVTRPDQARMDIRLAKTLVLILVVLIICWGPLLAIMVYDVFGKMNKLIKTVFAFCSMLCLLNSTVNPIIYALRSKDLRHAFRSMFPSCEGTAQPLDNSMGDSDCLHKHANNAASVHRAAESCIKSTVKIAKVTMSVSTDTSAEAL
Chain of Cannabinoid receptor 1 (Rattus norvegicus, UniProt P20272) (P20272 whole entry): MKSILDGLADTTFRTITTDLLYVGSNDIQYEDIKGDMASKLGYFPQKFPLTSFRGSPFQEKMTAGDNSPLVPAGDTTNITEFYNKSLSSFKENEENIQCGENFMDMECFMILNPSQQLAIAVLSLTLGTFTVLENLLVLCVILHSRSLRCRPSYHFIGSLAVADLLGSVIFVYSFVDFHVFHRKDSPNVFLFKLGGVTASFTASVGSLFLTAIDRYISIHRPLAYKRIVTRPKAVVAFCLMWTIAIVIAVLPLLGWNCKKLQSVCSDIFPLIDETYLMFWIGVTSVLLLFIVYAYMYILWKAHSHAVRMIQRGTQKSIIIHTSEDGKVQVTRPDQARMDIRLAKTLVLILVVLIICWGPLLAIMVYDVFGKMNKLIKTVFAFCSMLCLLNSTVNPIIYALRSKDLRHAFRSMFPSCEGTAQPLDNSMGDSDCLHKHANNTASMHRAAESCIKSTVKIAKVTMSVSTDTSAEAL

SMILES	Ki [1]	IC50 [2]	Ki [3]	Ki [4]	IC50 [5]	Ki [6]	IC50 [7]
CCCNC(=O)c1c(NC(=O)C2C(C)(C)C2(C)C)sc2c1CCOC2	91.2 nM	52.5 nM	191 nM	4.37 nM	> 10000 nM	> 10000 nM	1 nM
CCCNC(=O)c1c(NC(=O)c2c(F)cccc2C(F)(F)F)sc2c1CCOC2	105 nM	–	–	331 nM	–	> 10000 nM	–
